Experimental data published in PubChem BioAssay AID488910 (Broad Institute, 2010).
In all, about 20,000 compounds went through this assay and about 25 (0.1%) were called active. The sample holds actives, similar compounds and a random draw of the others, so the mix is not that of the screen. Unmarked numbers belong to inactive results.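 How the source made its calls: active means mean replicate protection from cytokine-induced ATP loss at least 50% and at least 75% of replicates each reaching 50%; inconclusive means meets only one of the two criteria, mean or replicate share; inactive means fails both the mean and replicate share criteria.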

Experiment: protection of INS-1E cells from cytokine death, primary screen, ATP luminescence, single point (AID 488910)
Conditions: INS-1E cytokine-induced death, 48 h, at 10 µM, active compounds read high, normalised: neutral wells 0, positive control 100
In short: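 assay system = INS-1E rat insulinoma cells | amount = 8000 cells per well | medium = phenol-red-free RPMI with 5% fetal bovine serum | doses = one compound concentration, pin transfer | timing = 48 h cytokine plus compound treatment, 10 min reagent incubation | also added = IL-1β, TNF-α and IFN-γ cytokine mix | signal = CellTiter-Glo luminescence measuring cellular ATP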

Compound | protection from cytokine-induced ATP loss
COc1ccc(NC(=O)N(C)C[C@@H]2Oc3ccc(NC(=O)CCCN(C)C)cc3CC(=O)N([C@H](C)CO)C[C@H]2C)cc1 | 7.7%
C[C@H]1CN([C@@H](C)CO)C(=O)c2cccc(NC(=O)Nc3ccc(F)cc3)c2O[C@H]1CN(C)S(=O)(=O)c1cn(C)cn1 | 5.6%
C[C@@H]1CN([C@@H](C)CO)C(=O)Cc2cc(NC(=O)Cn3cnnn3)ccc2O[C@@H]1CN(C)S(=O)(=O)c1cn(C)cn1 | 10.1%
COc1ccc(NC(=O)Nc2ccc3c(c2)C(=O)N([C@H](C)CO)C[C@H](C)[C@@H](CN(C)C(=O)NC2CCCCC2)OCCCC[C@@H](C)O3)cc1 | 14.1%
C[C@H](CO)N1C[C@H](C)[C@@H](CN(C)Cc2ccc(Cl)c(Cl)c2)Oc2ccc(NS(=O)(=O)c3ccccc3)cc2C1=O | -24.5%
C[C@H](CO)N1C[C@H](C)[C@H](CN(C)C(=O)Nc2cccc3ccccc23)Oc2ccc(NS(C)(=O)=O)cc2C1=O | 4.67%
COc1cc(/C=C/C=N/NC(=O)CCCCCC(=O)Nc2ccccc2O)ccc1O | -1.89%
C[C@@H]1CN([C@H](C)CO)C(=O)Cc2cc(NC(=O)CCN3CCOCC3)ccc2O[C@@H]1CN(C)S(C)(=O)=O | 3.88%
COC(=O)CCCCCCC(=O)N/N=C/c1c(OC)cc(O)cc1OC | 3.27%
CNC[C@@H]1Oc2ccc(NS(=O)(=O)c3c(C)noc3C)cc2CC(=O)N([C@@H](C)CO)C[C@@H]1C | 0.843%
O=C(NO)c1ccc(C(=O)N/N=C/c2cc(Br)cc(Br)c2O)cc1 | 29.8%
C[C@@H]1CCCCO[C@H](CN(C)C(=O)c2ccccc2)[C@@H](C)CN([C@H](C)CO)C(=O)c2cc(NC(=O)Nc3cccc4ccccc34)ccc2O1 | -1.39%
C[C@H]1CN([C@@H](C)CO)C(=O)c2cc(NS(=O)(=O)c3cccs3)ccc2O[C@@H]1CN(C)C(=O)Nc1ccccc1 | 10.2%
COc1ccc(NC(=O)N(C)C[C@@H]2Oc3c(NS(=O)(=O)c4cn(C)cn4)cccc3C(=O)N([C@H](C)CO)C[C@@H]2C)cc1 | -3.57%
C[C@H]1CN([C@@H](C)CO)C(=O)Cc2cc(NC(=O)Nc3ccc(F)cc3)ccc2O[C@H]1CN(C)S(=O)(=O)c1ccc(F)cc1 | -1.52%
COc1ccc(NC(=O)N(C)C[C@H]2Oc3c(NC(=O)Nc4cccc5ccccc45)cccc3C(=O)N([C@H](C)CO)C[C@@H]2C)cc1 | -0.252%

Compound | protection from cytokine-induced ATP loss
Cc1noc(C)c1NC(=O)N(C)C[C@@H]1Oc2ccc(NS(C)(=O)=O)cc2C(=O)N([C@@H](C)CO)C[C@@H]1C | 1.81%
C[C@H]1CN([C@@H](C)CO)C(=O)c2cccc(NC(=O)Nc3ccc(C(F)(F)F)cc3)c2O[C@@H]1CN(C)Cc1ccccc1 | -19.3%
COc1ccc(S(=O)(=O)N(C)C[C@H]2Oc3ccc(NC(=O)Nc4c(C)noc4C)cc3CC(=O)N([C@@H](C)CO)C[C@H]2C)cc1 | 6.69%
Cc1ccc(S(=O)(=O)Nc2ccc3c(c2)C(=O)N([C@@H](C)CO)C[C@@H](C)[C@H](CN(C)CC2CC2)O3)cc1 | -3.86%
C[C@H](CO)N1C[C@H](C)[C@H](CN(C)C(=O)Nc2ccc(C(F)(F)F)cc2)Oc2ccc(NS(=O)(=O)c3cn(C)cn3)cc2CC1=O | 19%
C[C@H]1CN([C@@H](C)CO)C(=O)Cc2cc(NC(=O)NC3CCCCC3)ccc2O[C@@H]1CN(C)Cc1ccc(Oc2ccccc2)cc1 | -49.9%
C[C@H](CO)N1C[C@H](C)[C@H](CN(C)Cc2ccncc2)Oc2ccc(NS(=O)(=O)c3cn(C)cn3)cc2C1=O | -2.95%
C[C@@H]1CN([C@@H](C)CO)C(=O)c2cc(NS(=O)(=O)c3ccccc3)ccc2O[C@@H]1CN(C)Cc1ccc(C(=O)O)cc1 | 5.28%
C[C@H]1CN([C@@H](C)CO)C(=O)c2cccc(NS(=O)(=O)c3cn(C)cn3)c2O[C@@H]1CN(C)C(=O)Nc1ccc(F)cc1 | 11.3%
C[C@@H]1CN([C@@H](C)CO)C(=O)c2cc(NS(=O)(=O)c3ccc(Cl)cc3)ccc2O[C@H]1CN(C)C(=O)Nc1ccc(C(F)(F)F)cc1 | -4.38%
CC(C)NC(=O)N(C)C[C@H]1Oc2c(NS(C)(=O)=O)cccc2C(=O)N([C@@H](C)CO)C[C@H]1C | 12.8%
CC(C)NC(=O)N(C)C[C@H]1Oc2ccc(NC(=O)Cn3cnnn3)cc2CC(=O)N([C@H](C)CO)C[C@H]1C | -1.35%
COc1cc(/C=N\NC(=O)CCCCCCC(=O)NO)c(Br)cc1O | 77.6% (active)
C[C@H]1CN([C@@H](C)CO)C(=O)c2cc(NC(=O)Cn3cnnn3)ccc2O[C@H]1CN(C)Cc1ccc(C(=O)O)cc1 | 1.96%
C[C@@H]1CN([C@H](C)CO)C(=O)Cc2cc(NC(=O)Nc3ccc(C(F)(F)F)cc3)ccc2O[C@@H]1CN(C)S(=O)(=O)c1ccccc1 | -5.63%
